Compounds with a hit are over-represented: about 3% of the library has one in this group of screens.
TRPC4 agonist = opens the mouse TRPC4 cation channel; HEK293 TRPC4beta/mu-opioid, Fluo4 calcium fluorescence; active compounds read high; Q9QUQ5; B-score at 10 µM; 310,000 compounds, 0.49% hits; AID 2237;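 active means B-score above 5 SD of library B-scores, and initial fluorescence ratio not above library mean plus 5 SD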;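 further: positive B-score marks a calcium rise read as TRPC4 activation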
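System: HEK293 cells stably co-expressing mouse TRPC4beta and mu-opioid receptor; Schedule: Fluo4 dye loading 45 min at room temperature, 110 s recording; Detection: Fluo4 fluorescence, kinetic; Evaluation: B-scored integrated calcium fluorescence ratio; Controls: buffer (low) and maximal DAMGO (high).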
TRPC6 inhibitor = blocks the mouse TRPC6 cation channel; Q61143; HEK293-TRPC6, membrane potential dye, ACh-evoked depolarization; active compounds read low; B-score at 10 µM; 310,000 compounds, 1.1% hits; AID 2553;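 active means B-score under library mean minus 3 SD, initial fluorescence not abnormally high, positive integrated signal ratio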;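 further: B-score derived from integrated fluorescence ratio over the kinetic read; more negative B-score means stronger inhibition of depolarization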
Target sequence (Q61143 whole entry, looked up): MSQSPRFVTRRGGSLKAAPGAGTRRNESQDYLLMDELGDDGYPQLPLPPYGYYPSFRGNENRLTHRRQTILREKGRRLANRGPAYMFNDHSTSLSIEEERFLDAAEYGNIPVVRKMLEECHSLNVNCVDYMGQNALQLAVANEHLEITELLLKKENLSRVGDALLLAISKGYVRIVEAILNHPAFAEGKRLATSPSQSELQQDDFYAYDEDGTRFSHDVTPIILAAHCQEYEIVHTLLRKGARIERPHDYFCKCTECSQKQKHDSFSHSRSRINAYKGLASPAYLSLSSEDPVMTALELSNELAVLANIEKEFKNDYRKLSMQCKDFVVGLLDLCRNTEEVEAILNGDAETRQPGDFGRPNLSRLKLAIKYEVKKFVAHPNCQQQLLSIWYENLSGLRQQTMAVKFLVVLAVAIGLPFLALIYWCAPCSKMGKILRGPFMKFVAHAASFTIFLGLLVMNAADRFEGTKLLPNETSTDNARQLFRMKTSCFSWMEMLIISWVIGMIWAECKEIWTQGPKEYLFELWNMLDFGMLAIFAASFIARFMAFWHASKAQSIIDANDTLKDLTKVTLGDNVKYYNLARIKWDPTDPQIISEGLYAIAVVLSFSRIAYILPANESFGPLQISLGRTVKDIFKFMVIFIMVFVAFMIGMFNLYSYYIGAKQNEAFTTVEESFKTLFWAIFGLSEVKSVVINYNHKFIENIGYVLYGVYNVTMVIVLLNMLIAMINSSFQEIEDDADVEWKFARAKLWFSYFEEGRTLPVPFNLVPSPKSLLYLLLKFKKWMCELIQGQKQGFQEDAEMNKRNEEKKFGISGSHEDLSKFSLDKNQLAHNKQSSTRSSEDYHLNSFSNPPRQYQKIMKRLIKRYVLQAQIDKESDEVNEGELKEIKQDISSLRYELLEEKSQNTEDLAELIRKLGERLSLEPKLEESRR
TRPC6 act = activators of mouse TRPC6 channel; Q61143; HEK293-TRPC6 membrane potential dye fluorescence; active compounds read high; B-score at 10 µM; 310,000 compounds, 0.13% hits;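 active means B-score of the integrated fluorescence ratio above library mean plus 3 SD, and starting fluorescence ratio within library mean plus 5 SD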;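 further: higher score means more depolarization so channel activation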
TRPC4 inh = TRPC4 (mouse) channel inhibition. Q9QUQ5. HEK293 TRPC4beta/mu-opioid, DAMGO-evoked Fluo4 calcium flux; active compounds read low. B-score at 10 µM. 300,000 compounds, 0.39% hits;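 active means B-score over 3 SD under the library average, no early fluorescence shift, positive overall ratio signal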
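test system = HEK293 cells with stable TRPC4beta plus mu-opioid receptor expression | detection = Fluo4 Ca2+ flux fluorescence | read-out = integrated fluorescence ratio relative to baseline, converted to per-well B score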
Kir21 block = blocks the mouse Kir2.1 inward-rectifier potassium channel; P35561; HEK293-Kir2.1, FluxOR thallium flux fluorescence; active compounds read low; B-score at 10 µM; 310,000 compounds, 0.85% hits; AID 1672;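 active means fluorescence ratio B-score at or below minus 3 SD of library scores, with starting-brightness B-score within 2 SD, cut at about -4.2 in these data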;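 further: channel flux triggered by added potassium and thallium sulfate stimulus; B-score of peak minus minimum fluorescence over baseline after thallium stimulus; more negative B-score means stronger Kir2.1 block with less thallium influx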
TRPC4 potent = TRPC4 (mouse) allosteric potentiation | HEK293 TRPC4beta/mu-opioid, DAMGO EC20, Fluo-4 Ca2+ flux; active compounds read high | AID 2227 | B-score at 10 µM | 310,000 compounds, 0.42% hits | Q9QUQ5;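 active means B-score of calcium response area above 5 SD of library B-scores, with initial fluorescence ratio within 5 SD of library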;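 further: B-score of integrated fluorescence ratio over time as area under calcium response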
HEK293 MPD ctr = parental HEK293 nonspecific activity of TRPC6 modulators; shares compounds with TRPC6 inhibitor; membrane potential dye fluorescence; membrane potential signal change, % at 10 µM; 2,400 compounds, 51% hits; AID 488924;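 active means membrane potential signal moves up or down beyond 5 SD from buffer-only wells, on both duplicate plates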
HEK293 MPD ctr 2 = second counter-screen for TRPC6 modulators: effect in parental HEK293 cells | membrane potential dye fluorescence; after compound, maximal acetylcholine stimulation | 2,400 compounds, 14% hits | AID 488926 | shares compounds with TRPC6 inhibitor | inhibition, % at 10 µM;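 active means membrane potential signal drops by more than 5 SD from the mean control signal, in both duplicate plates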;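 further: plate controls were acetylcholine ECmax control wells for no effect and buffer only wells for full effect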
TRPC4/MOR mod = tests whether TRPC6 modulators also affect mouse TRPC4; percent change from control (negative = decrease, positive = increase), % at 10 µM; HEK293 TRPC4/mu-opioid, membrane potential fluorescence; 2,400 compounds, 69% hits; shares compounds with TRPC6 inhibitor; AID 488927;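 active means membrane potential signal moved up or down beyond 5 SD of buffer control wells, in both duplicate plates, actives on both sides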;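 further: plate controls were assay buffer wells for no effect and DAMGO maximal-effect wells for full effect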
TRPC4/MOR inh 2 = second check of whether TRPC6 modulators also affect mouse TRPC4; 2,400 compounds, 55% hits; shares compounds with TRPC6 inhibitor; inhibition, % at 10 µM; HEK293 TRPC4/mu-opioid, membrane potential dye fluorescence; stimulated with maximal-effect DAMGO;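 active means drop in membrane potential signal beyond 5 SD of the control wells in both duplicate plates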;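 further: TRPC4 counter screen for TRPC6 hits run under conditions tuned for TRPC6 not TRPC4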
TRPC6 inh conf = mouse TRPC6 inhibitor confirmation | shares compounds with TRPC6 inhibitor | HEK293-TRPC6, membrane potential dye, ACh-evoked depolarization | inhibition, % at 10 µM | 3,300 compounds, 43% hits | AID 488960;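 active means fluorescence ratio falls more than 5 SD below the full-stimulation control mean, in both duplicate runs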;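 further: integrated fluorescence ratio of peak minus minimum over baseline after agonist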
TRPC6 act confirm = mouse TRPC6 activator confirmation; shares compounds with TRPC6 inhibitor; HEK293-TRPC6 membrane potential dye fluorescence, FDSS; activation, % at 10 µM; 2,800 compounds, 11% hits;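 active means ratio signal rise beyond 5 SD above unstimulated control wells' mean, seen in both duplicate runs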;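 further: plate controls were buffer EC0 wells for no effect and acetylcholine ECmax response for full effect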
Active calls of the source: *; i = inactive; · = not tested or not shown; + = active, no number.

SMILES	TRPC4 agonist	TRPC6 inhibitor	TRPC6 act	TRPC4 inh	Kir21 block	TRPC4 potent	HEK293 MPD ctr	HEK293 MPD ctr 2	TRPC4/MOR mod	TRPC4/MOR inh 2	TRPC6 inh conf	TRPC6 act confirm
O=C(C1=C[C@H](c2csc3ccccc23)C[C@H](OCc2ccc(CO)cc2)O1)N1CCCCCCC1	i	i	i	i	-0.17	i	·	·	·	·	·	·
OC(CC#CCN1CCCCC1)(c1ccccc1)c1ccccc1	i	i	i	i	-0.09	i	·	·	·	·	·	·
CCCN(CCC)Cc1cc(=O)oc2cc3c(cc12)CCC3	i	i	i	i	-0.23	i	·	·	·	·	·	·
OC(CSc1ccc(F)cc1)CN1CCN(c2ccccc2)CC1 (stereo not drawn)	i	i	i	i	0.67	i	·	·	·	·	·	·
CCCCCCn1cc(C(=O)OCC)c(=O)c2cc(F)c(F)cc21	i	-5.1*	i	-6*	-0.2	i	i	i	i	46%*	i	i
COc1cc(NC(=O)CC2NCCNC2=O)cc(OC)c1 (stereo not drawn)	i	-6.1*	i	i	0.35	i	i	i	i	i	i	i
O=C(C1CC1)N1CCc2cc(S(=O)(=O)NCCCN3CCCCC3)ccc21	i	i	i	i	0.7	i	·	·	·	·	·	·
Cc1nc(SCC(=O)c2ccccc2)c(C#N)c(-c2ccco2)c1C(=O)NCc1ccco1	i	i	14*	i	0.21	i	220%*	i	16%*	i	i	52%*
COc1ccc(S(=O)(=O)Nc2ccc(-c3ccc4nncn4n3)cc2)c(OC)c1	i	i	i	i	-0.27	i	·	·	·	·	·	·
O=C(NCCc1ccccc1)C1CCCN(C(=O)Nc2ccc(F)cc2)C1 (stereo not drawn)	i	i	i	i	-0.32	i	·	·	·	·	·	·
Fc1ccc(NC(=S)NNc2ncc(C(F)(F)F)cc2Cl)c(F)c1	i	-6.5*	i	i	-1.8	i	120%*	i	20%*	i	50%*	·
COc1ccc(NC(=O)c2cccnc2SC)cc1S(=O)(=O)N1CCCCC1	i	i	i	i	-0.64	i	·	·	·	·	·	·
COc1ccc(C(=O)C2CCCN(Cc3cccn3-c3nccs3)C2)cc1OC (stereo not drawn)	i	-5.2*	i	i	-1.6	i	i	i	i	68%*	i	i
CC(C)Sc1nc2c(c(=O)[nH]c(=O)n2C)n1CC(O)COc1ccccc1 (stereo not drawn)	i	-5.8*	i	i	1.1	i	i	i	10%*	i	66%*	i
CN(C)CCn1c(=N)n(CC(O)c2ccc(Cl)c(Cl)c2)c2ccccc21 (stereo not drawn)	i	-5.3*	i	i	-6.9*	i	i	i	58%*	78%*	i	i
COc1cccc(C(=O)Nc2ccc3nc(N4CCOCC4)cc(C)c3c2)c1	i	-5.9*	i	i	-0.69	i	-154%*	i	-26%*	30%*	i	i

Screens: PubChem BioAssay, Johns Hopkins Ion Channel Center
